Six compounds from ChEMBL document CHEMBL1122351, “Synthesis of (E)-1-(5-chlorothien-2-yl)-2-(1H-imidazol-1-yl)ethanone 2,6-dichlorophenylhydrazone hydrochloride, a novel, orally active antifungal agent” (1983) can be followed below.

Test [1] relates to Candida albicans. In words: In vitro antifungal activity against Candida albicans 3153. It counts as functional. Put shortly: (§1)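 Agar dilution in Sabouraud dextrose agar in microtitre wells. Drug stock in Me2SO, serial twofold dilutions to final 0.8–100 µg/mL, final Me2SO 1%. Candida inoculum 10^4 cells/mL, read after 24 h at 37 °C. Dermatophytes used mycelial inocula, read after 5 days at […]. MIC is the highest dilution with no visible growth. Run in duplicate.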

Test [2] has as its system Candida albicans. In words: In vitro antifungal activity against Candida albicans B. It counts as functional. Summed up:
as §1

The test system of test [3] is Candida albicans. In words: In vitro antifungal activity against Candida albicans GB. It counts as functional. Put shortly:
as §1

For another test, the system named is Epidermophyton floccosum. In words: In vitro antifungal activity against Epidermophyton floccosum. It counts as functional. Put shortly:
as §1

For a further test, the system named is Microsporum canis. In words: In vitro antifungal activity against Microsporum canis. It counts as functional. Put shortly: as §1
Another test relates to Trichophyton rubrum. In words: In vitro antifungal activity against Trichophyton rubrum. The class given is functional. Summed up:
as §1

Another test deals with Trichophyton benhamiae. In words: In vitro antifungal activity against Trichophyton mentagrophytes. The class given is functional, Arthroderma benhamiae. Put shortly:
as §1

Test [4] relates to Candida albicans. In words: In vitro antifungal activity against Candida albicans A. It counts as functional. Put shortly: as §1
Test [5] relates to Cavia porcellus. In words: Effect of topical administration (1% w/v) on course of expt. Ringworm infections in guinea pig by Trichophyton mentagrophytes. It counts as functional. Put shortly: (§2)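 Female guinea pigs, eight per group, shaved backs infected with a saline suspension of T. mentagrophytes spores. Drug given orally or applied topically; topical positive control was a 1% w/v solution in polyethylene glycol 200. Disease course followed by culture of skin and hair samples from on and around the infection sites. Result given as % reduction in recovery versus control.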

In test [6] the test system is Rattus norvegicus. In words: Percent reduction in recovery of Candida albicans (experimental vaginitis) in rats by topical administration at 1% w/v. The class given is functional, Vagina.
The test system of test [7] is Cavia porcellus. In words: Effect of oral administration (60 mg/kg) on course of expt. Ringworm infections in guinea pig by Trichophyton mentagrophytes. It counts as functional. Summed up:
as §2

Test [8] deals with Mus musculus. In words: Effect of oral administration (10 mg/kg) on recovery of Candida albicans from kidneys of mice with expt. candidal infection. It counts as functional. Put shortly:
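Mice (10 per group) infected intravenously with a sublethal dose (50 × 10^4 cells) of C. albicans. Oral gavage at 0 and 24 h after infection. Kidneys excised 2 days post-infection, weighed and homogenized. Diluted homogenates plated on glucose-peptone agar for 24 h at 37 °C. Colony counts compared with infected, untreated controls and expressed as % reduction.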

Test [9] has as its system Rattus norvegicus. In words: Percent reduction in recovery of Candida albicans (experimental vaginitis) in rats at 10 mg/kg (po). It counts as functional, Vagina. Summed up:
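Female Wistar rats, 6 per group, hysterectomized and ovariectomized. Pseudoestrus induced and kept by s.c. estradiol diacetate (125 µg) every 3 days. Infected intravaginally with 10^7 C. albicans cells on 2 successive days, with 2 days to establish. Maximal infection meant >600 colonies per 50 µL vaginal washing. Dosed by oral gavage; % reduction in recovery versus control.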

Test [10] concerns Cavia porcellus. In words: Effect of oral administration (30 mg/kg) on course of expt. Ringworm infections in guinea pig by Trichophyton mentagrophytes. The class given is functional. Summed up: as §2
For test [11], the system named is Cavia porcellus. In words: Effect of topical administration (2% w/v) on course of expt. Ringworm infections in guinea pig by Trichophyton mentagrophytes. It counts as functional. Put shortly:
as §2

The test system of test [12] is Mus musculus. In words: Effect of oral administration (2.5 mg/kg) on recovery of Candida albicans from kidneys of mice with expt. candidal infection. It counts as functional. Summed up: (§3)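 Mice, 10 per group, infected intravenously with a sublethal dose (50 × 10^4 cells) of C. albicans. Oral gavage at 0 and 24 h after infection. Killed 2 days post-infection; kidneys excised, weighed, homogenized, diluted and plated on glucose-peptone agar, 24 h at 37 °C. Colony counts compared with infected untreated controls, given as % reduction.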

Test [13] relates to Mus musculus. In words: Effect of oral administration (20 mg/kg) on recovery of Candida albicans from kidneys of mice with expt. candidal infection. It counts as functional. Summed up: as §3
Test [14] relates to Mus musculus. In words: Effect of oral administration (5 mg/kg) on recovery of Candida albicans from kidneys of mice with expt. candidal infection. The class given is functional. Summed up:
as §3

Test [15] relates to Rattus norvegicus. In words: Percent reduction in recovery of Candida albicans (experimental vaginitis) n rats at 20 mg/kg (po). The class given is functional, Vagina. Summed up: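 Female Wistar rats, 6 per group, hysterectomized and ovariectomized. Pseudoestrus induced with subcutaneous estradiol diacetate (125 µg) after 3 weeks, then every 3 days. Infected intravaginally with 10^7 C. albicans cells on 2 successive days; treatment began 2 days later. Infection confirmed by >600 colonies per 50 µL vaginal washings. Oral dosing by gavage. Result given as % reduction in recovery versus control.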

Test [16] has as its system Rattus norvegicus. In words: Percent reduction in recovery of Candida albicans (experimental vaginitis) n rats by topical administration at 1% w/v. It counts as functional, Vagina.

≈ marks a conversion by molar mass, not a printed value.

Turning to `Cl.Clc1ccc(/C(Cn2ccnc2)=N\Nc2c(Cl)cccc2Cl)s1`, the MIC (as a rule, the lowest concentration that inhibits growth of the organism) was 12.5 µg/mL in the test on Candida albicans [1]; 6.2 µg/mL in the test with Candida albicans [2]; 12.5 µg/mL against Candida albicans [3]; 25 µg/mL with Epidermophyton floccosum; 25 µg/mL against Microsporum canis; 12.5 µg/mL in the test on Trichophyton rubrum. The MIC with Trichophyton benhamiae is 12.5 µg/mL; against Candida albicans [4] it was 6.2 µg/mL.

Take `Clc1ccccc1C(c1ccccc1)(c1ccccc1)n1ccnc1` [CLOTRIMAZOLE]: the Reduction amounted to 88% in the test with Cavia porcellus [5] and 75% in the test with Rattus norvegicus [6].

Consider `COC1=CC(=O)C[C@@H](C)[C@]12Oc1c(Cl)c(OC)cc(OC)c1C2=O` [GRISEOFULVIN], for which the Reduction with Cavia porcellus [7] worked out at 90%.

On to `CC(=O)N1CCN(c2ccc(OCC3COC(Cn4ccnc4)(c4ccc(Cl)cc4Cl)O3)cc2)CC1` (stereo not drawn) [KETOCONAZOLE], for which the values for the Reduction with Mus musculus [8] and in the test on Rattus norvegicus [9] were 57% and 68%, respectively.

As for `Clc1ccc(COC(Cn2ccnc2)c2ccc(Cl)cc2Cl)c(Cl)c1` (stereo not drawn) [MICONAZOLE], the minimum inhibitory concentration (MIC) against Candida albicans [1] was determined as 12.5 µg/mL (≈ 30 µM); with Candida albicans [2], 6.2 µg/mL (≈ 14.9 µM); in the test with Candida albicans [3], 6.2 µg/mL (≈ 14.9 µM); against Epidermophyton floccosum, 12.5 µg/mL (≈ 30 µM); in the test with Microsporum canis, 6.2 µg/mL (≈ 14.9 µM); against Trichophyton rubrum, 1.6 µg/mL (≈ 3.84 µM). The MIC was determined as 1.6 µg/mL (≈ 3.84 µM) against Trichophyton benhamiae and 6.2 µg/mL (≈ 14.9 µM) in the test with Candida albicans [4].

With `Cl.Clc1ccc(/C(Cn2ccnc2)=N/Nc2c(Cl)cccc2Cl)s1` [ZINOCONAZOLE HYDROCHLORIDE], the MIC with Candida albicans [1] worked out at 12.5 µg/mL; against Candida albicans [2], 6.2 µg/mL; against Candida albicans [3], 12.5 µg/mL; against Epidermophyton floccosum, 25 µg/mL; in the test on Microsporum canis, 25 µg/mL; with Trichophyton rubrum it was 25 µg/mL. The figures for the minimum inhibitory concentration (MIC) in the test with Trichophyton benhamiae and against Candida albicans [4] were 12.5 µg/mL and 6.2 µg/mL, respectively. Moreover, the Reduction is 70% with Cavia porcellus [10]; 77% in the test with Cavia porcellus [11]; 65% with Mus musculus [8]; 9% in the test on Mus musculus [12]; 44% in the test with Mus musculus [13]; 43% in the test with Mus musculus [14]. Also, the Reduction in the test with Rattus norvegicus [9] came out at 47%; in the test on Rattus norvegicus [15] it was 63%; in the test with Rattus norvegicus [16], 54%.
